Measured values published in PubChem BioAssay AID624289 (Broad Institute, 2012).
Where “and” joins values, the source holds several entries; their conditions need not be identical. Equal values may be shown once. Calls of active or inactive are those of the source.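 How the source made its calls: active means compounds lowering cell ATP signal with a fitted AC50 no higher than twice the top tested dose; inconclusive means flat curve with 30 to 70% signal loss, or poor fit; inactive means the rest.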

Tests used:
[1] = system: SK-MEL-5 viability, ATP luminescence (CellTiter-Glo), 24 h; assay: SK-MEL-5 parental cell viability reduction, dose response, orthogonal assay for MITF inhibitor project, CellTiter-Glo, dry powder samples, set 2 (AID 624289)
Outline: (§1)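 system = SK-MEL-5 human melanoma cells, parental line of primary-screen reporter | input = 3000 SK-MEL-5 cells per well | buffer or medium = phenol red-free growth medium | dosing = pinned compound dose series | times = 24 h compound treatment at 37 °C, 5 min read delay | signal = ATP luminescence, CellTiter-Glo | measure = cell viability inferred from cellular ATP level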

[2] = as above; conditions: SK-MEL-5 viability, ATP luminescence (CellTiter-Glo), 24 h; at 35 µM (top of the series)
Outline: as §1

SMILES | AC50 [1] | activity change, negative = inhibition [2]
Cc1nc2ccccc2n1/N=C/c1ccc([N+](=O)[O-])s1 | 6.5 µM | –
CN1CCN(C2=C(NS(=O)(=O)c3ccc(Br)s3)C(=O)c3ccccc3C2=O)CC1 | 13.9 µM | –
CC(=O)NC1=C(c2cccc(Cl)c2)C(=O)c2ccccc2C1=O | 11.5 µM | –
COc1ccc(C2=C(NC(=O)c3ccccc3OC)C(=O)c3ccccc3C2=O)cc1 | > 70 µM (inactive) | –
O=C(NC1=C(c2ccc(OC(F)(F)F)cc2)C(=O)c2ccccc2C1=O)c1ccco1 | 23.1 µM | –
COC1=C(NS(=O)(=O)c2ccccc2)C(=O)c2ccccc2C1=O | 7.28 µM | –
O=C1C(NS(=O)(=O)c2ccc(Br)cc2)=C(c2ccccc2)C(=O)c2ccccc21 | 30.9 µM | –
CN1CCN(C2=C(NC(=O)c3ccc(Br)cc3)C(=O)c3ccccc3C2=O)CC1 | 3.05 µM | –
O=C1C(NS(=O)(=O)c2ccc(Br)cc2)=C(N2CCN(c3ccccc3)CC2)C(=O)c2ccccc21 | 25.2 µM | –
NC1=C(NC(=O)c2ccccc2)C(=O)c2ccccc2C1=O | 10.1 µM | –
C=CCNC1=C(Cl)C(=O)c2ccccc2C1=O | 5.18 µM and 7.1 µM | –
COc1ccc(C2=C(NC(=O)c3ccc4ccccc4c3)C(=O)c3ccccc3C2=O)cc1 | > 70 µM (inactive) | –
C=CCNC1=C(N2CCOCC2)C(=O)c2ccccc2C1=O | 6.79 µM | –
CCN1CCN(C2=C(NS(=O)(=O)c3ccc(Br)cc3)C(=O)c3ccccc3C2=O)CC1 | 25.4 µM | –
C=CCNC1=C(NCCCN(CC)CC)C(=O)c2ccccc2C1=O | 11.5 µM | –
CN1CCN(C2=C(Nc3ccccc3)C(=O)c3ccccc3C2=O)CC1 | 14.1 µM | –
C=CCNC1=C(N2CCN(C)CC2)C(=O)c2ccccc2C1=O | 20.1 µM | –
NC1=C(c2ccc(OC(F)(F)F)cc2)C(=O)c2ccccc2C1=O | > 70 µM (inactive) | –
CN1CCN(C2=C(NS(=O)(=O)c3ccc(Br)cc3)C(=O)c3ccccc3C2=O)CC1 | > 70 µM (inactive) | –
C[C@@H](NC1=C(Nc2ccccc2)C(=O)c2ccccc2C1=O)c1ccccc1 | > 70 µM (inactive) | –
COc1ccc(C2=C(NC(C)=O)C(=O)c3ccccc3C2=O)cc1 | 11.7 µM | –
C=CCNC1=C(NS(=O)(=O)c2ccc(Br)cc2)C(=O)c2ccccc2C1=O | 24.4 µM | –
O=C(NC1=C(c2ccccc2)C(=O)c2ccccc2C1=O)c1ccccc1 | 20.6 µM | –

SMILES | AC50 [1] | activity change, negative = inhibition [2]
CN1CCN(C2=C(NS(=O)(=O)c3ccccc3)C(=O)c3ccccc3C2=O)CC1 | 11.1 µM | –
O=C1C(NS(=O)(=O)c2cccs2)=C(N2CCOCC2)C(=O)c2ccccc21 | 21.1 µM | –
CCN1CCN(C2=C(Nc3ccccc3)C(=O)c3ccccc3C2=O)CC1 | 14.2 µM | –
Cc1ccc(C(=O)NC2=C(c3ccc(OC(F)(F)F)cc3)C(=O)c3ccccc3C2=O)o1 | 29.5 µM | –
COc1ccc(C(=O)NC2=C(c3ccc(OC)cc3)C(=O)c3ccccc3C2=O)cc1 | 15 µM | –
C=CCNC1=C(N2CCCCC2)C(=O)c2ccccc2C1=O | 2.66 µM | –
O=C1C(NS(=O)(=O)c2ccc(Br)cc2)=C(N2CCSCC2)C(=O)c2ccccc21 | 32.5 µM | –
O=C1C(NS(=O)(=O)c2ccccc2)=C(N2CCOCC2)C(=O)c2ccccc21 | 19.4 µM | –
O=C1C(Nc2ccccc2)=C(N2CCOCC2)C(=O)c2ccccc21 | 29.3 µM and 24.5 µM | –
COc1ccc(C(=O)NC2=C(c3ccccc3)C(=O)c3ccccc3C2=O)cc1 | 21.5 µM | –
O=C1C(Nc2ccccc2)=C(N2CCCCC2)C(=O)c2ccccc21 | 8.69 µM | –
C=C1C(=O)OC2C1CC/C(C)=C\CCC1(C)OC21 (centres undefined) | > 70 µM (inactive) | –
CCN1c2ccccc2NC2N=C(OC)C(c3ccccc3)C21 (centres undefined) | 11.1 µM | –
COc1ccc(C2=C(NC(=O)c3cccc(OC)c3)C(=O)c3ccccc3C2=O)cc1 | 24.4 µM | –
CCN(CC)CCCCNC1=C(Nc2ccccc2)C(=O)c2ccccc2C1=O | 33.2 µM | –
CC(=O)N(C)C1=C(N2CCCCC2)C(=O)c2ccccc2C1=O | 2.67 µM | –
C=CCNC1=C(NCCN(CC)CC)C(=O)c2ccccc2C1=O | 9.17 µM | –
O=C(NC1=C(N2CCOCC2)C(=O)c2ccccc2C1=O)c1ccccc1 | 18.2 µM | –
CCN(CC)CCCNC1=C(N(C)C(C)=O)C(=O)c2ccccc2C1=O | 3.19 µM | –
C=CCNC1=C(N2CCN(CC)CC2)C(=O)c2ccccc2C1=O | 20.1 µM | –
CC(=O)NC1=C(c2ccc(Oc3ccccc3)cc2)C(=O)c2ccccc2C1=O | 14.2 µM | –
NC1=C(c2ccccc2)C(=O)c2ccccc2C1=O | 28.5 µM | –
CCN(CC)CCNC1=C(Nc2ccccc2)C(=O)c2ccccc2C1=O | 36.4 µM | –

SMILES | AC50 [1] | activity change, negative = inhibition [2]
COc1ccc(S(=O)(=O)N(C(C)=O)c2ccc(OC(C)=O)c3ccccc23)cc1[N+](=O)[O-] | 19.9 µM | –
O=C(NC1=C(c2ccccc2)C(=O)c2ccccc2C1=O)c1ccc(Br)cc1 | 28.9 µM | –
O=C(NC1=C(c2ccc(OC(F)(F)F)cc2)C(=O)c2ccccc2C1=O)c1ccccc1 | 24.3 µM | –
CCN1CCN(C2=C(NS(=O)(=O)c3cccs3)C(=O)c3ccccc3C2=O)CC1 | 19.2 µM | –
COc1cccc(-c2cc(C(=O)NC3=C(Cl)C(=O)c4ccccc4C3=O)ccc2OC)c1 | 22.4 µM | –
CC(=O)NC1=C(c2ccc(Cl)cc2)C(=O)c2ccccc2C1=O | 15.8 µM | –
C=CCNC1=C(NCC=C)C(=O)c2ccccc2C1=O | – | -6.6% (inactive)
CCN1CCN(C2=C(NS(=O)(=O)c3ccc(Br)s3)C(=O)c3ccccc3C2=O)CC1 | 26.1 µM | –
COc1ccc(C2=C(NC(=O)c3cccc(Cl)c3)C(=O)c3ccccc3C2=O)cc1 | 23.1 µM | –
NC1=CC(=O)c2ccccc2C1=O | 7.35 µM | –
O=C(NC1=C(c2ccc(Oc3ccccc3)cc2)C(=O)c2ccccc2C1=O)c1ccccc1 | > 70 µM (inactive) | –
C=CCNC1=C(NCCCN2CCOCC2)C(=O)c2ccccc2C1=O | 33.1 µM | –
O=C1C(NS(=O)(=O)c2ccc(Br)cc2)=C(N2CCCCC2)C(=O)c2ccccc21 | 32.6 µM | –
O=C1C(NS(=O)(=O)c2ccc(Br)cc2)=C(N2CCOCC2)C(=O)c2ccccc21 | 12.2 µM | –
CCN1CCN(C2=C(N(C)C(C)=O)C(=O)c3ccccc3C2=O)CC1 | 3.29 µM | –
C=CCNC1=C(NS(=O)(=O)c2cccs2)C(=O)c2ccccc2C1=O | 24.4 µM | –
CC(=O)N(C)C1=C(N2CCN(C)CC2)C(=O)c2ccccc2C1=O | 3.16 µM | –
CC(=O)NC1=C(c2ccc3c(c2)oc2ccccc23)C(=O)c2ccccc2C1=O | 17.4 µM | –
O=C1C(Nc2ccccc2)=C(N2CCN(c3ccccc3)CC2)C(=O)c2ccccc21 | > 70 µM (inactive) | –
C=CCNC1=C(N(C)C(C)=O)C(=O)c2ccccc2C1=O | 0.274 µM | –
COc1ccc(C2=C(NC(=O)c3ccc(OC)cc3-c3cccc(OC)c3)C(=O)c3ccccc3C2=O)cc1 | > 70 µM (inactive) | –
O=C1C=C(Nc2ccccc2)C(=O)c2ccccc21 | 1.46 µM | –
O=C1C(NS(=O)(=O)c2ccc(Br)s2)=C(N2CCOCC2)C(=O)c2ccccc21 | 23.2 µM | –

SMILES | AC50 [1] | activity change, negative = inhibition [2]
CC(=O)N(C)C1=C(N2CCOCC2)C(=O)c2ccccc2C1=O | 5.55 µM | –
CCN(CC)CCCNC1=C(Nc2ccccc2)C(=O)c2ccccc2C1=O | 21.1 µM | –
COc1ccc(C2=C(NC(=O)c3ccccc3Cl)C(=O)c3ccccc3C2=O)cc1 | 17.1 µM | –
CCN1CCN(C2=C(NC(=O)c3ccccc3)C(=O)c3ccccc3C2=O)CC1 | 5.2 µM | –
O=C(NC1=C(N2CCN(c3ccccc3)CC2)C(=O)c2ccccc2C1=O)c1ccccc1 | > 70 µM (inactive) | –
O=C(NC1=C(c2ccccc2)C(=O)c2ccccc2C1=O)c1ccco1 | 20.4 µM | –
CN1CCN(C2=C(NC(=O)c3ccccc3)C(=O)c3ccccc3C2=O)CC1 | 5.15 µM | –
O=C(NC1=C(N2CCSCC2)C(=O)c2ccccc2C1=O)c1ccc(Br)cc1 | 28.1 µM | –
C=CCNC1=C(N2CCSCC2)C(=O)c2ccccc2C1=O | 12.3 µM | –
O=C1C(NS(=O)(=O)c2ccc(Br)s2)=C(N2CCSCC2)C(=O)c2ccccc21 | 29.1 µM | –
O=C(NC1=C(Cl)C(=O)c2ccccc2C1=O)c1ccccc1 | 4.73 µM | –
CCN1CCN(C2=C(NC(=O)c3ccc(Br)cc3)C(=O)c3ccccc3C2=O)CC1 | 3.7 µM | –
O=C1C(NS(=O)(=O)c2ccc(Br)s2)=C(N2CCCCC2)C(=O)c2ccccc21 | 28.9 µM | –
Cc1ccc(C(=O)NC2=C(c3ccccc3)C(=O)c3ccccc3C2=O)o1 | 19.3 µM | –
O=C(NC1=C(N2CCSCC2)C(=O)c2ccccc2C1=O)c1ccccc1 | 13.2 µM | –
COc1cccc(C2=C(NC(=O)c3ccccc3)C(=O)c3ccccc3C2=O)c1 | 19.1 µM | –
O=C(CNc1cccc2ccccc12)N/N=C/c1ccc([N+](=O)[O-])o1 | 19.8 µM | –
COc1ccc(C2=C(NC(=O)c3ccc(Cl)cc3)C(=O)c3ccccc3C2=O)cc1 | 25.2 µM | –
CC(=O)NC1=C(c2ccccc2)C(=O)c2ccccc2C1=O | 15.2 µM | –
O=C(NC1=C(N2CCOCC2)C(=O)c2ccccc2C1=O)c1ccc(Br)cc1 | 15.9 µM | –
